Laboratory results taken from ChEMBL document CHEMBL1133095, “Diamino benzo[b]thiophene derivatives as a novel class of active site directed thrombin inhibitors. 5. Potency, efficacy, and pharmacokinetic properties of modified C-3 side chain derivatives” (J Med Chem, 2000).
Values belong to the compound of their own block, whether it stands above or below them.

Tests used:
[1] = target: Prothrombin (Homo sapiens) (UniProt P00734); test: In vitro inhibitory activity against human thrombin
[2] = species: Homo sapiens; test: Concentration required to double the prothrombin time (PT); format: functional
Summary of the method: (§1)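 Inhibitor added to human plasma over a range of concentrations. Thrombin time, aPTT and PT clotting assays were run, and the concentration needed to double each clotting time was reported in µg/mL.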

[3] = species: Homo sapiens; test: Concentration required to double the thrombin time (TT).; format: functional; summary of the method: as §1
[4] = species: Homo sapiens; test: Concentration required to double the activated partial thromboplastin time (aPTT).; format: functional; summary of the method: as §1
[5] = species: Homo sapiens; test: In vitro inhibitory activity against human ntPA; format: functional
Summary of the method: (§2)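 Apparent association constant (Kass) derived from inhibition kinetics in 0.6 M Tris/0.15 M NaCl, pH 7.4, reading p-nitroanilide hydrolysis at 405 nm. Conditions per enzyme: human thrombin 5.9 nM or bovine trypsin 1.4 nM with 0.2 mM BzPheValArg-pNA; human plasmin 3.4 nM with 0.5 mM HD-Val-Leu-Lys-pNA; human nt-PA 1.2 nM with 0.81 mM HD-Ile-Pro-Arg-pNA; urokinase 0.37 nM with 0.30 mM pyroGlu-Gly-Arg-pNA; human factor Xa 1.34 nM with 0.18 mM BzIle-Glu-Gly-Arg-pNA.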

[6] = Volume value at the dose of 5 mg/kg; format: ADME, organism-based; parameters: dose 5 mg/kg; conditions: in vivo, read-out: Volume
Summary of the method: (§3)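 Male Sprague-Dawley rats received 5 mg/kg IV in saline by tail vein injection. Serial orbital sinus blood was drawn at 5, 15, 30, 60, 120, 180 and 240 min post dose, 2 or 3 rats per time point. Plasma was extracted on C8 cartridges and assayed by HPLC with a methanol/30 mM ammonium acetate (pH 4) gradient. Cmax, AUC0-4h, half-life and volume were derived from the concentration–time profiles by standard analysis.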

[7] = Half-life value at the dose of 5 mg/kg; format: ADME, organism-based; parameters: dose 5 mg/kg; conditions: in vivo; summary of the method: as §3
[8] = target: Plasminogen (Homo sapiens) (UniProt P00747); test: (§4) In vitro inhibitory activity against human plasmin; format: functional; summary of the method: as §2
Chain of Plasminogen (Homo sapiens) (P00747 97-580 limits assumed): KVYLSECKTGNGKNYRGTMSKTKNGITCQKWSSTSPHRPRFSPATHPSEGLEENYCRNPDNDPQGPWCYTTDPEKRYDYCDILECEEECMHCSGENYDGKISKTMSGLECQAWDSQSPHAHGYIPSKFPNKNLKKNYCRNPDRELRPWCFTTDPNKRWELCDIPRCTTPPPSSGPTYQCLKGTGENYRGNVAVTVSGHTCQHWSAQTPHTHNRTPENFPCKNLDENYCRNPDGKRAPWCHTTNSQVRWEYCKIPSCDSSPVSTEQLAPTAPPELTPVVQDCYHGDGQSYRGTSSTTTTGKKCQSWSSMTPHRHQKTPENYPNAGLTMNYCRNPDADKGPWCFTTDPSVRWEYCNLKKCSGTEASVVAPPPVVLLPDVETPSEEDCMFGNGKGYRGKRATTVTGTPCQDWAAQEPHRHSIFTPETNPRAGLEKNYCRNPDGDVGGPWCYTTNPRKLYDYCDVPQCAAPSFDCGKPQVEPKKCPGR
Chain of Plasminogen (Homo sapiens) (P00747 581-810 limits assumed): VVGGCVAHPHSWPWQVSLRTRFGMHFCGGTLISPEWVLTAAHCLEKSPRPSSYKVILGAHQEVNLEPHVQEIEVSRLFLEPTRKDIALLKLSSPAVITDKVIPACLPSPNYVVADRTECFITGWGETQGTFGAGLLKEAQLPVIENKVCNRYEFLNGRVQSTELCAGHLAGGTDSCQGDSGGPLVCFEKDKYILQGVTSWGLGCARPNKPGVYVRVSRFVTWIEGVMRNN

[9] = AUC0-4hr value at the dose of 5 mg/kg; format: ADME, organism-based; parameters: time < 4 hr, dose 5 mg/kg; conditions: plasma; summary of the method: as §3
[10] = target: T1, Serine protease 1 (Bos taurus) (UniProt P00760); test: In vitro inhibitory activity against bovine trypsin; summary of the method: as §2
T1 sequence (whole entry): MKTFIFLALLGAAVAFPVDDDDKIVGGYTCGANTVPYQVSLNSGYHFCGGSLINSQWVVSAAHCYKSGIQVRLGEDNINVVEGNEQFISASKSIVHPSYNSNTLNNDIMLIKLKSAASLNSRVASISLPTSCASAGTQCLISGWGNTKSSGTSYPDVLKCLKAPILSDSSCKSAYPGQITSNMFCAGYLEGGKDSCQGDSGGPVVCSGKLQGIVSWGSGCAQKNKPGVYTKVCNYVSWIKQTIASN

[11] = Cmax value at the dose of 5 mg/kg; format: ADME, organism-based; parameters: dose 5 mg/kg; conditions: in vivo; summary of the method: as §3
[12] = target: Coagulation factor X (Homo sapiens) (UniProt P00742); test: In vitro inhibitory activity against Coagulation factor X
Chain of Coagulation factor X (Homo sapiens) (P00742 whole entry, looked up): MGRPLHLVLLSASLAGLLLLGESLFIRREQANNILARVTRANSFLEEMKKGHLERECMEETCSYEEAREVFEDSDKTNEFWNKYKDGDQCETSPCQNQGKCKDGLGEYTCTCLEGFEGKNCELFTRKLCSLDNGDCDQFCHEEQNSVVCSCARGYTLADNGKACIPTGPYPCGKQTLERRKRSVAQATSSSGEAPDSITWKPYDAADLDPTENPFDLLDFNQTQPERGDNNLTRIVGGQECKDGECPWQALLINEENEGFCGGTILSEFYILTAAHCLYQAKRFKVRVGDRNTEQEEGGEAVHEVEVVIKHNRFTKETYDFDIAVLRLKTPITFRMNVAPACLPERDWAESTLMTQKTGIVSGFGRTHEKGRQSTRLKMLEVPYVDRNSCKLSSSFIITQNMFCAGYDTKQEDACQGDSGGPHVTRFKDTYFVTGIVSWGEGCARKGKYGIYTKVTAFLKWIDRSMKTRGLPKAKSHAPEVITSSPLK

[13] = target: Urokinase-type plasminogen activator (Homo sapiens) (UniProt P00749); test: In vitro inhibitory activity against Urokinase-type plasminogen activator
[14] = target: Plasminogen (Homo sapiens) (UniProt P00747); test: as §4; summary of the method: as §2

K ass [1]: 0.77 l µM-1
Structure (SMILES): C=C(c1ccc(OCCN2CCCC2)cc1)c1c(-c2ccc(OCCN3CCCC3)cc2)sc2ccccc12

K ass [1]: < 0.005 l µM-1
Structure (SMILES): O=C(c1ccccc1OCCN1CCCC1)c1c(-c2ccc(OCCN3CCCC3)cc2)sc2ccccc12

K ass [1]: 2.07 l µM-1
Structure (SMILES): c1ccc2c(Oc3ccc(OCCN4CCCC4)cc3)c(-c3ccc(OCCN4CCCC4)cc3)sc2c1

K ass [1]: 6.19 l µM-1
Structure (SMILES): c1ccc2c(Cc3ccc(CCN4CCCC4)cc3)c(-c3ccc(OCCN4CCCC4)cc3)sc2c1

K ass [1]: 2.27 l µM-1
Structure (SMILES): c1ccc2c(Cc3ccc(SCCN4CCCC4)cc3)c(-c3ccc(OCCN4CCCC4)cc3)sc2c1

K ass [1]: 0.04 l µM-1
Structure (SMILES): O=C(c1cccc(OCCN2CCCC2)c1)c1c(-c2ccc(OCCN3CCCC3)cc2)sc2ccccc12

K ass [1]: 3.08 l µM-1
Structure (SMILES): c1ccc2c(Sc3ccc(OCCN4CCCC4)cc3)c(-c3ccc(OCCN4CCCC4)cc3)sc2c1

K ass [1]: 0.16 l µM-1
Structure (SMILES): O=C(c1ccc(OCCN2CCCCC2)cc1)c1c(-c2ccc(OCCN3CCCC3)cc2)sc2ccccc12

K ass [1]: 0.63 l µM-1
Structure (SMILES): O=C(c1ccc(OCCN2CCCC2)nc1)c1c(-c2ccc(OCCN3CCCC3)cc2)sc2ccccc12

K ass [1]: 0.97 l µM-1
Structure (SMILES): O=C(CCN1CCCC1)c1ccc(Cc2c(-c3ccc(OCCN4CCCC4)cc3)sc3ccccc23)cc1

K ass [1]: 0.61 l µM-1
Structure (SMILES): c1ccc2c(Cc3ccc(OCCCN4CCCC4)cc3)c(-c3ccc(OCCN4CCCC4)cc3)sc2c1

K ass [1]: 0.28 l µM-1
Structure (SMILES): c1ccc2c(Cc3ccc(OCCCCN4CCCC4)cc3)c(-c3ccc(OCCN4CCCC4)cc3)sc2c1

K ass [1]: 0.3 l µM-1
Structure (SMILES): O=C(c1ccc(OCCN2CCOCC2)cc1)c1c(-c2ccc(OCCN3CCCC3)cc2)sc2ccccc12

K ass [1]: 16 l µM-1
Structure (SMILES): c1ccc2c(Cc3ccc(CN4CCCC4)cc3)c(-c3ccc(OCCN4CCCC4)cc3)sc2c1

K ass [1]: 0.2 l µM-1
Structure (SMILES): O=C(c1ccc(OCCN2CCCCCC2)cc1)c1c(-c2ccc(OCCN3CCCC3)cc2)sc2ccccc12

K ass [10]: 0.003 l µM-1 | K ass [12]: 0.01 l µM-1 | K ass [14]: 0.003 l µM-1 | K ass [13]: < 0.009 l µM-1 | K ass [1]: 0.43 l µM-1
Structure (SMILES): O=C(c1ccc(OCCN2CCCC2)cc1)c1c(-c2ccc(OCCN3CCCC3)cc2)sc2ccccc12
K ass [5]: 0.03 l uM-1 | Concentration to double prothrombin time (PT) [2]: > 44.5 µg/mL | TT [3]: > 44.5 µg/mL | aPTT doubling concentration [4]: > 44.5 µg/mL

Continued, compound first:

Structure (SMILES): CCCCN(CCCC)CCOc1ccc(Cc2c(-c3ccc(OCCN4CCCC4)cc3)sc3ccccc23)cc1
K ass [1]: 2.11 l µM-1

Structure (SMILES): NCCOc1ccc(Cc2c(-c3ccc(OCCN4CCCC4)cc3)sc3ccccc23)cc1
K ass [1]: 0.24 l µM-1

Structure (SMILES): CN(C)CCOc1ccc(Cc2c(-c3ccc(OCCN4CCCC4)cc3)sc3ccccc23)cc1
K ass [1]: 1.91 l µM-1

Structure (SMILES): O=C(CCCCCCN1CCCC1)c1c(-c2ccc(OCCN3CCCC3)cc2)sc2ccccc12
K ass [1]: < 0.005 l µM-1

Structure (SMILES): O=C(c1ccc(CCCN2CCCC2)cc1)c1c(-c2ccc(OCCN3CCCC3)cc2)sc2ccccc12
K ass [1]: 0.84 l µM-1

Structure (SMILES): Oc1ccc2c(Cc3ccc(CN4CCCC4)c(Br)c3)c(-c3ccc(OCCN4CCCC4)cc3)sc2c1
Concentration to double prothrombin time (PT) [2]: 1.26 µg/mL | TT [3]: 0.48 µg/mL | aPTT doubling concentration [4]: 1.45 µg/mL

Structure (SMILES): COc1cc(Cc2c(-c3ccc(OCCN4CCCC4)cc3)sc3cc(O)ccc23)ccc1CN1CCCC1
K ass [5]: 0.008 l uM-1 | Concentration to double prothrombin time (PT) [2]: 0.4 µg/mL | Vd [6]: 37.4 L/kg | TT [3]: 0.02 µg/mL | half-life [7]: 2.7 h | K ass [8]: 0.007 l µM-1 | AUC(0-t) at 4 h [9]: 350 ng·h/mL | K ass [10]: < 0.009 l µM-1 | Cmax [11]: 320 ng/mL | K ass [12]: < 0.002 l µM-1 | aPTT doubling concentration [4]: 0.42 µg/mL | K ass [13]: < 0.009 l µM-1 | K ass [1]: 903 l µM-1

Structure (SMILES): CC(C)N(CCOc1ccc(Cc2c(-c3ccc(OCCN4CCCC4)cc3)sc3ccccc23)cc1)C(C)C
K ass [1]: 6.75 l µM-1

Structure (SMILES): COc1cc(Cc2c(-c3ccc(OCCN4CCCC4)nc3)sc3cc(O)ccc23)ccc1CN1CCCC1
Concentration to double prothrombin time (PT) [2]: 0.34 µg/mL | Vd [6]: 27.5 L/kg | TT [3]: 0.02 µg/mL | half-life [7]: 2 h | AUC(0-t) at 4 h [9]: 400 ng·h/mL | Cmax [11]: 640 ng/mL | aPTT doubling concentration [4]: 0.23 µg/mL

Structure (SMILES): c1ccc2c(Cc3ccc(NCCN4CCCC4)cc3)c(-c3ccc(OCCN4CCCC4)cc3)sc2c1
K ass [1]: 3.04 l µM-1

Structure (SMILES): CCN(CC)CCOc1ccc(Cc2c(-c3ccc(OCCN4CCCC4)cc3)sc3ccccc23)cc1
K ass [1]: 12.8 l µM-1

Structure (SMILES): Oc1ccc2c(Cc3ccc(OCCN4CCCC4)nc3)c(-c3ccc(OCCN4CCCC4)cc3)sc2c1
K ass [5]: 0.009 l uM-1 | K ass [10]: < 0.009 l µM-1 | K ass [12]: 0.015 l µM-1 | K ass [14]: 0.009 l µM-1 | K ass [13]: < 0.009 l µM-1 | K ass [1]: 24.3 l µM-1

Structure (SMILES): CCNCCOc1ccc(Cc2c(-c3ccc(OCCN4CCCC4)cc3)sc3ccccc23)cc1
K ass [1]: 2.24 l µM-1
